Reference: paper PMC9169238 (RSC Advances, 2022)

Columns and labels:
Format in all cases: cell-based
[1] = tested on: Hep G2 – Homo sapiens hepatocellular carcinoma; assay: MTT cytotoxicity assay, HepG2; conditions: HepG2, 24 h, read-out: IC50 values (μM) HEPG2
Summary of the method: (§1)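 Test compound at 1 to 100 μM for 24 h. MTT (0.5 mg mL−1) added for 3 h, formazan dissolved in DMSO, absorbance read. Run in triplicate; IC50 calculated.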

[2] = tested on: DU145 – Homo sapiens prostrate carcinoma; assay: MTT cytotoxicity assay, DU145; conditions: DU-145, 24 h, read-out: IC50 values (μM) DU145
Summary of the method: as §1

[3] = tested on: CHO-K1 – Cricetulus griseus chinese hamster ovary cells; assay: MTT cytotoxicity assay, non-cancerous CHO-K1; conditions: CHO-K1, 24 h, read-out: IC50 values (μM) CHO
[4] = tested on: A549 – Homo sapiens lung carcinoma; assay: MTT cytotoxicity assay, A549; conditions: A549, 24 h, read-out: IC50 values (μM) A549
Summary of the method: as §1

[5] = tested on: B16-F10 – Mus musculus mouse skin melanoma; assay: MTT cytotoxicity assay, B16-F10; conditions: B16-F10, 24 h, read-out: IC50 values (μM) B16-F10
Summary of the method: as §1

Row | Structure (SMILES) | IC50 [1] [µM] | IC50 [2] [µM] | IC50 [3] [µM] | IC50 [4] [µM] | IC50 [5] [µM]
1 | O=C(Nc1ccc(F)cc1)c1ccccc1-n1c(=O)[nH]c2ccc(Cl)cc2c1=O [Compound 3o, 2-(6-Chloro-2,4-dioxo-1,2-dihydroquinazolin-3(4H)-yl)-N-(4-fluorophenyl)benzamide] | 3.02 ± 0.06 | 5.17 ± 0.07 | 74.5 ± 9.44 | 26.3 ± 1.03 | 16.03 ± 0.06
2 | O=C(Nc1ccccc1)c1ccccc1-n1c(=O)[nH]c2ccccc2c1=O [Compound 3a, 2-(2,4-dioxo-1,2-dihydroquinazolin-3(4H)-yl)-N-phenylbenzamide] | 8.73 ± 0.02 | 14.83 ± 0.13 | – | 29.4 ± 0.45 | 39.51 ± 0.13
3 | CCNC(=O)c1ccccc1-n1c(=O)[nH]c2ccc(F)cc2c1=O [Compound 3m, N-Ethyl-2-(6-fluoro-2,4-dioxo-1,2-dihydroquinazolin-3(4H)-yl)benzamide] | 20.2 ± 0.31 | 19.39 ± 0.14 | 88 ± 3.56 | 26.3 ± 1.32 | 41.4 ± 0.81
4 | Cc1ccc(NC(=O)c2ccccc2-n2c(=O)[nH]c3ccccc3c2=O)cc1 [Compound 3c, 2-(2,4-dioxo-1,2-dihydroquinazolin-3(4H)-yl)-N-(p-tolyl)benzamide] | 5.33 ± 0.12 | 11.49 ± 0.04 | – | 15.2 ± 0.7 | 17.9 ± 0.17
5 | CCCCNC(=O)c1cc(Cl)ccc1-n1c(=O)[nH]c2ccccc2c1=O [Compound 3g, N-Butyl-5-chloro-2-(2,4-dioxo-1,2-dihydroquinazolin-3(4H)-yl)benzamide] | 15.3 ± 0.78 | 18.65 ± 0.08 | – | 30.4 ± 5.52 | 20.5 ± 0.91
6 | COc1ccc(NC(=O)c2ccccc2-n2c(=O)[nH]c3ccccc3c2=O)cc1 [Compound 3b, 2-(2,4-dioxo-1,2-dihydroquinazolin-3(4H)-yl)-N-(4-methoxyphenyl)benzamide] | 23.3 ± 0.52 | 11.56 ± 0.06 | – | 19.5 ± 0.25 | 24.8 ± 0.7
7 | O=C(Nc1ccc(F)cc1)c1ccccc1-n1c(=O)[nH]c2ccc(F)cc2c1=O [Compound 3k, 2-(6-Fluoro-2,4-dioxo-1,2-dihydroquinazolin-3(4H)-yl)-N-(4-fluorophenyl)benzamide] | 28.7 ± 0.92 | 11.59 ± 0.06 | – | 17.2 ± 0.41 | 30 ± 0.42
8 | COc1ccc(NC(=O)c2ccccc2-n2c(=O)[nH]c3ccc(F)cc3c2=O)cc1 [Compound 3j, 2-(6-Fluoro-2,4-dioxo-1,2-dihydroquinazolin-3(4H)-yl)-N-(4-methoxyphenyl)benzamide] | 8.74 ± 0.34 | 12.3 ± 0.17 | – | 30.4 ± 1.35 | 34.3 ± 1.55
9 | COc1cccc2c1C(=O)c1c(O)c3c(c(O)c1C2=O)C[C@@](O)(C(=O)CO)C[C@@H]3O[C@H]1C[C@H](N)[C@H](O)[C@H](C)O1 [Doxorubicin, doxorubicin, reference compound] | 0.72 ± 0.012 | 0.363 ± 0.01 | – | 0.55 ± 0.16 | 0.7 ± 0.56
10 | O=C(Nc1ccc(Br)cc1)c1ccccc1-n1c(=O)[nH]c2ccccc2c1=O [Compound 3e, N-(4-Bromophenyl)-2-(2,4-dioxo-1,2-dihydroquinazolin-3(4H)-yl)benzamide] | 9.48 ± 0.05 | 12.05 ± 0.02 | 69.4 ± 5.17 | 11.7 ± 0.14 | 14.67 ± 0.05
11 | O=c1[nH]cc(F)c(=O)[nH]1 [Compound 5FU, 5-fluorouracil, reference compound] | 23 ± 0.27 | 16.32 ± 0.02 | – | 29.6 ± 1.64 | 7.55 ± 0.01
12 | CCNC(=O)c1ccccc1-n1c(=O)[nH]c2ccc(Cl)cc2c1=O [Compound 3p, 2-(6-Chloro-2,4-dioxo-1,2-dihydroquinazolin-3(4H)-yl)-N-ethylbenzamide] | 33.9 ± 0.71 | 13.02 ± 0.03 | – | 22.8 ± 0.71 | 31.67 ± 0.14
13 | O=C(Nc1ccc(Br)cc1)c1ccccc1-n1c(=O)[nH]c2ccc(F)cc2c1=O [Compound 3l, N-(4-Bromophenyl)-2-(6-fluoro-2,4-dioxo-1,2-dihydroquinazolin-3(4H)-yl)benzamide] | 7.77 ± 0.02 | 12.63 ± 0.08 | 51.5 ± 2.74 | 17.4 ± 0.18 | 28.5 ± 0.31
14 | O=C(Nc1ccccc1)c1ccccc1-n1c(=O)[nH]c2ccc(Cl)cc2c1=O [Compound 3n, 2-(6-Chloro-2,4-dioxo-1,2-dihydroquinazolin-3(4H)-yl)-N-phenylbenzamide] | 12.3 ± 0.26 | 10.4 ± 0.13 | 73.9 ± 2.81 | 14.7 ± 0.18 | 14.83 ± 0.01
15 | CCNC(=O)c1ccccc1-n1c(=O)[nH]c2ccccc2c1=O [Compound 3h, 2-(2,4-Dioxo-1,2-dihydroquinazolin-3(4H)-yl)-N-ethylbenzamide] | 16.7 ± 1.72 | 10.44 ± 0.02 | 94.2 ± 2.44 | 34.8 ± 4.65 | 27.1 ± 0.68
16 | CCCCNC(=O)c1cc(Cl)ccc1-n1c(=O)[nH]c2ccc(Cl)cc2c1=O [Compound 3q, N-Butyl-5-chloro-2-(6-chloro-2,4-dioxo-1,2-dihydroquinazolin-3(4H)-yl)benzamide] | 8.51 ± 0.2 | 9.37 ± 0.03 | – | 28.7 ± 1.38 | 36.46 ± 0.1
17 | O=C(Nc1ccccc1)c1ccccc1-n1c(=O)[nH]c2ccc([N+](=O)[O-])cc2c1=O [Compound 3r, 2-(6-Nitro-2,4-dioxo-1,2-dihydroquinazolin-3(4H)-yl)-N-phenylbenzamide] | 16 ± 0.51 | 15.59 ± 0.07 | – | 16.7 ± 0.3 | 33.13 ± 0.12
